INS-1E rescue – INS-1E beta cell protection from cytokine death; INS-1E cytokine-induced death, ATP luminescence, 48 h; normalised: neutral wells 0, positive control 100; protection from cytokine-induced ATP loss, % at 10 µM; 0.1% of 20,000 active; AID 488910;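 active = mean replicate protection from cytokine-induced ATP loss at least 50% and at least 75% of replicates each reaching 50%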
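assay system = INS-1E rat insulinoma cells | amount = 8000 cells per well | medium = phenol-red-free RPMI with 5% fetal bovine serum | doses = one compound concentration, pin transfer | timing = 48 h cytokine plus compound treatment, 10 min reagent incubation | also added = IL-1β, TNF-α and IFN-γ cytokine mix | signal = CellTiter-Glo luminescence measuring cellular ATP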
A1 apoptosis 2 – compounds inhibiting A1, read as caspase activation; MEF A1-2A-BIM cells, caspase-Glo luminescence, 3 h; percent of clofoctol response, DMSO zero; caspase activation, % (no concentration beside the values); 24,000 tested, under 10 active; AID 2465; in the data active = caspase activation above about 5.9%
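system = A1-2A-BIM-expressing MEF cells | quantity = 2500 MEF cells/well | dosing = 50 nL compound per well, pinned | schedule = overnight cell settling, then 3 h compound exposure, 37 °C | signal = luminescence from DEVD-luciferin Caspase-Glo reagent, 1:1 in 50 mM HEPES, 1 h RT | read-out = Caspase-3/7 activation, seen as rise in luminescence signal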
T cruzi HTS – inhibitors of intracellular Trypanosoma cruzi. activity score (inhibition), % at 5.01 µM. 4.9% of 22,000 active. intracellular Trypanosoma cruzi in host cells, plate reader; in the data active = activity score above about 55%;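 note: parasites and compound incubated about four days before reading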
A number is an active result; - = inactive; ? = inconclusive; . = no result given. Many of the other results were omitted from the sample, so hits are more common in it than they were.

SMILES	INS-1E rescue	A1 apoptosis 2	T cruzi HTS
C[C@H]1CN([C@@H](C)CO)C(=O)c2cccc(NC(=O)c3nc4ccccc4s3)c2O[C@H]1CN(C)S(=O)(=O)c1ccc(F)cc1	-	.	73.9
C[C@@H]1CCCCO[C@@H](CN(C)Cc2ccc(C(=O)Nc3ccccc3N)cc2)[C@@H](C)CN([C@H](C)CO)C(=O)c2cc(NS(=O)(=O)c3cccs3)ccc2O1	-	.	62
CC(/C=C/C(=O)NO)=C\c1cccc(OC[C@@H]2[C@H]3C[C@H]4c5[nH]c6ccccc6c5CCN4C[C@@H]3CC[C@@H]2O)c1	.	-	.
COCCOC(=O)N1C(=O)[C@@]2(c3cc(C#CCC(C(=O)OC)C(=O)OC)ccc31)[C@H](c1ccc(OCCO)cc1)N1[C@H](c3ccccc3)[C@H](c3ccccc3)OC(=O)[C@H]1[C@@H]2C(=O)N1CCN(c2ncccn2)CC1	.	-	.
CN(CCO)c1ccc(/C=N/NC(=O)CCCCCCC(=O)NO)cc1	.	-	.
C[C@@H]1CN([C@@H](C)CO)C(=O)c2cccc(NC(=O)c3nc4ccccc4s3)c2O[C@@H]1CN(C)Cc1ccc(C(=O)O)cc1	-	.	-
C[C@@H]1CN([C@H](C)CO)C(=O)c2cccc(NS(=O)(=O)c3ccc(F)cc3)c2O[C@@H]1CN(C)S(=O)(=O)c1ccc(F)cc1	-	-	-
C[C@H]1CN([C@@H](C)CO)C(=O)c2cccc(NC(=O)c3nc4ccccc4s3)c2O[C@H]1CN(C)Cc1ccc(Cl)c(Cl)c1	-	.	?
O=C(N/N=C\c1ccc2ccccc2c1O)c1ccccc1O	-	.	62.0
O=C(CCCCCCC(=O)Nc1ccccc1O)N/N=C/c1ccccc1C(=O)O	-	.	-
CC(C)NC(=O)Nc1ccc2c(c1)C(=O)N([C@@H](C)CO)C[C@H](C)[C@@H](CN(C)Cc1ccc(C(=O)Nc3ccccc3N)cc1)O2	-	.	58
CCO[C@@H]1OC(C(=O)N2CCN(Cc3ccccc3)CC2)=C[C@H](C(C)(C)C)[C@H]1CCCO	.	-	.
C[C@@H]1CN([C@@H](C)CO)C(=O)c2cc(NC(=O)Nc3cccc4ccccc34)ccc2O[C@@H]1CN(C)Cc1ccc(Cl)c(Cl)c1	.	.	-
O=C(CCCCC(=O)N/N=C/c1coc2ccccc2c1=O)NO	-	-	-
C[C@@H]1CN([C@H](C)CO)C(=O)Cc2cc(NC(=O)Cc3cn(C)c4ccccc34)ccc2O[C@H]1CN(C)Cc1ccc(Cl)c(Cl)c1	-	.	62.9
CC(C)(C)NC(=O)C(COCc1ccccc1)OC(=O)c1ccccc1 (stereo not given)	.	-	.
C[C@@H]1CN([C@@H](C)CO)C(=O)c2cc(NS(=O)(=O)c3cccs3)ccc2O[C@@H]1CN(C)Cc1ccc(C(=O)Nc2ccccc2N)cc1	-	.	-
O=C(CCCCCC(=O)Nc1ccccc1O)N/N=C/c1cccc(B(O)O)c1	-	-	-
C[C@@H]1CN([C@H](C)CO)C(=O)c2cc(N(C)C)ccc2O[C@@H]1CN(C)Cc1ccc(C(=O)Nc2ccccc2N)cc1	63	.	71
O=C(N/N=C/c1cc(O)ccc1Br)c1ccccc1O	-	-	-
O=C(CCCCCC(=O)N/N=C/C1=CCCCC1)NO	.	-	.
O=C(CCCCCCC(=O)Nc1ccccc1O)N/N=C/c1ccc(N2CCCC2)cc1	-	-	-
O=C(CCCCCCC(=O)Nc1ccccc1O)N/N=C/c1ccc(O)c(F)c1	-	-	-
C[C@H](CO)N1C[C@H](C)[C@H](CN(C)C(=O)Nc2ccc(F)cc2)Oc2c(NC(=O)c3ccncc3)cccc2C1=O	-	.	81
C[C@H](CO)N1C[C@H](C)[C@H](CN(C)C(=O)Nc2ccc3c(c2)OCO3)Oc2ncc(-c3cccc(C(F)(F)F)c3)cc2C1=O	.	.	67.3
SMILES	INS-1E rescue	A1 apoptosis 2	T cruzi HTS
C[C@@H]1CN([C@@H](C)CO)C(=O)Cc2cc(NC(=O)Nc3cccc4ccccc34)ccc2O[C@@H]1CN(C)Cc1ccc(-c2ccccc2)cc1	-	.	-
COc1ccc(NC(=O)N(C)C[C@@H]2Oc3c(NC(=O)Nc4ccc(C(F)(F)F)cc4)cccc3C(=O)N([C@H](C)CO)C[C@H]2C)cc1	-	-	59.9
COc1ccc(CN(C)C[C@H]2Oc3ccc(NC(=O)Nc4ccc(C(F)(F)F)cc4)cc3CC(=O)N([C@@H](C)CO)C[C@@H]2C)cc1	-	-	-
NC(=O)NCC#Cc1ccc2c(c1)[C@]1(C(=O)N2)[C@H](C(=O)N2CCCCCCC2)[C@H]2C(=O)O[C@H](c3ccccc3)[C@H](c3ccccc3)N2[C@@H]1c1ccc(O)cc1	.	-	.
COc1cccc(S(=O)(=O)N(C)C[C@@H]2Oc3ncc(C#Cc4cccc(F)c4)cc3C(=O)N([C@H](C)CO)C[C@@H]2C)c1	.	.	64.9
C[C@H](CO)N1C[C@H](C)[C@H](CN(C)Cc2ccc(C(F)(F)F)cc2)Oc2ccc(NC(=O)Nc3ccc(F)cc3)cc2CC1=O	-	.	77.6
O=C(CCCCCC(=O)Nc1ccccc1O)N/N=C/c1cc(O)ccc1[N+](=O)[O-]	.	-	.
COC(=O)CCCCCCC(=O)N/N=C/c1ccc(Sc2nnc(C)n2C)o1	-	.	-
C[C@@H]1CN([C@H](C)CO)C(=O)c2cc(NS(=O)(=O)c3cccs3)ccc2O[C@H]1CN(C)Cc1ccc(C(=O)Nc2ccccc2N)cc1	.	-	.
C[C@H]1CN([C@@H](C)CO)C(=O)c2cccc(NC(=O)c3nc4ccccc4s3)c2O[C@H]1CN(C)Cc1ccccc1	-	.	-
C[C@H]1CN([C@@H](C)CO)C(=O)Cc2cc(NC(=O)Nc3cccc4ccccc34)ccc2O[C@H]1CN(C)Cc1ccc(Oc2ccccc2)cc1	-	.	-
C[C@H]1CN([C@@H](C)CO)C(=O)c2cc(NC(=O)Nc3cccc4ccccc34)ccc2O[C@@H]1CN(C)Cc1ccc2c(c1)OCO2	-	-	-
C[C@@H]1CCCCO[C@H](CN(C)Cc2ccc(C(=O)Nc3ccccc3N)cc2)[C@@H](C)CN([C@H](C)CO)C(=O)c2cc(NS(=O)(=O)c3cccs3)ccc2O1	-	-	-
Cc1ccc(S(=O)(=O)Nc2ccc3c(c2)CC(=O)N([C@@H](C)CO)C[C@@H](C)[C@@H](CN(C)S(=O)(=O)c2ccc(C)cc2)O3)cc1	-	-	61.7
C[C@H](CO)N1C[C@H](C)[C@H](CN(C)S(=O)(=O)c2ccc(Cl)cc2)Oc2ccc(NS(=O)(=O)c3ccccc3)cc2C1=O	.	.	62.5
C[C@H](CO)N1C[C@H](C)[C@H](CN(C)C)Oc2c(NC(=O)Nc3ccc(C(F)(F)F)cc3)cccc2C1=O	-	-	81.0
